Converted amounts (≈) assume the structure as drawn. The source made the active and inactive calls. The calls are words filed in the database; no cut-off is given here.
Tests used:
[1] = system: Salmonella typhi; experiment: Antibacterial activity against Salmonella typhi after 24 hrs by serial dilution method; assay type: functional, Salmonella enterica subsp. enterica serovar Typhi; settings: Salmonella enterica
Outline: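 Serial tube dilution MIC in nutrient broth. Bacteria were grown until OD600 reached 0.4-0.6. Tubes held 5 ml broth plus 1 ml compound at 0.78, 1.56, 3.12, 6.25, 12.5, 25 or 50 µg/ml and were shaken at 180 rpm for 24 h. Initial medium OD was read at 600 nm.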

[2] = system: Pseudomonas aeruginosa; experiment: Antibacterial activity against Pseudomonas aeruginosa MTCC 2642 after 24 hrs by serial dilution method; assay type: functional; settings: MTCC 2642, 24 h
Outline: (§1)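 Serial tube dilution MIC. Strains were grown in nutrient broth to an OD600 of 0.4-0.6. Compounds were tested at 0.78, 1.56, 3.12, 6.25, 12.5, 25 and 50 µg/ml, each in a separate tube containing 5 ml nutrient broth plus 1 ml compound solution. Tubes were incubated 24 h with shaking at 180 rpm. Growth was followed by optical density at 600 nm.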

[3] = system: Escherichia coli; experiment: Antibacterial activity against Escherichia coli MTCC 82 after 24 hrs by serial dilution method; assay type: functional; settings: MTCC 82, 24 h; outline: as §1
[4] = system: Bacillus subtilis; experiment: Antibacterial activity against Bacillus subtilis MTCC 2451 after 24 hrs by serial dilution method; assay type: functional; settings: MTCC 2451, 24 h; outline: as §1
[5] = system: Aspergillus niger; experiment: Antifungal activity against Aspergillus niger MTCC 1344 after 24 hrs by serial dilution method; assay type: functional; settings: MTCC 1344, 24 h
Outline: (§2)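 Fungal MIC by serial tube dilution. Dilutions of test compounds (1.9–500 µg/ml) were made from stock solution. Each tube held 1 ml nutrient broth and received 20 µl of standard strain culture.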

[6] = system: Saccharomyces cerevisiae; experiment: Antifungal activity against Saccharomyces cerevisiae MTCC 172 after 24 hrs by serial dilution method; assay type: functional; settings: MTCC 172, 24 h; outline: as §2
[7] = system: Candida albicans; experiment: Antifungal activity against Candida albicans MTCC 3018 after 24 hrs by serial dilution method; assay type: functional; settings: MTCC 3018, 24 h; outline: as §2
[8] = Antifungal activity against Cryptococcus gastricus MTCC 1715 after 24 hrs by serial dilution method; assay type: functional; settings: Goffeauzyma gastrica; outline: as §2
[9] = system: Nannizzia gypsea; experiment: Antifungal activity against Microsporum gypseum MTCC 4490 after 24 hrs by serial dilution method; assay type: functional; settings: MTCC 4490, 24 h; outline: as §2
[10] = system: Staphylococcus aureus; experiment: Antibacterial activity against Staphylococcus aureus MTCC 96 after 24 hrs by serial dilution method; assay type: functional; settings: MTCC 96, 24 h; outline: as §1
[11] = system: Klebsiella pneumoniae; experiment: Antibacterial activity against Klebsiella pneumoniae MTCC 530 after 24 hrs by serial dilution method; assay type: functional, organism-based

Structure (SMILES)	MIC [1]	MIC [2]	MIC [3]	MIC [4]	MIC [5]	MIC [6]	MIC [7]	MIC [8]	MIC [9]	MIC [10]	Activity [11]
CC1=C(/C=C/C(=O)/C=C/c2ccc(Br)cc2)C(C)(C)CCC1	> 100 µg/mL	> 100 µg/mL	> 100 µg/mL								
COc1ccc(/C=C/C(=O)/C=C/C2=C(C)CCCC2(C)C)cc1OC	> 100 µg/mL	55.5 µg/mL (≈ 163 µM)	42 µg/mL (≈ 123 µM)	22.5 µg/mL (≈ 66.1 µM)							
COC1=CC(=O)C[C@@H](C)[C@]12Oc1c(Cl)c(OC)cc(OC)c1C2=O [GRISEOFULVIN]					1.9 µg/mL (≈ 5.39 µM)	1.9 µg/mL (≈ 5.39 µM)	1.9 µg/mL (≈ 5.39 µM)	1.9 µg/mL (≈ 5.39 µM)	1.9 µg/mL (≈ 5.39 µM)		
CC1=C(/C=C/C(=O)/C=C/c2ccccc2Br)C(C)(C)CCC1		> 100 µg/mL		40.2 µg/mL (≈ 112 µM)	7.6 µg/mL (≈ 21.2 µM)	3.9 µg/mL (≈ 10.9 µM)	31.2 µg/mL (≈ 86.8 µM)	> 100 µg/mL	> 100 µg/mL	25 µg/mL (≈ 69.6 µM)	
OC(Cn1cncn1)(Cn1cncn1)c1ccc(F)cc1F [FLUCONAZOLE]					1.9 µg/mL (≈ 6.2 µM)	1.9 µg/mL (≈ 6.2 µM)	3.9 µg/mL (≈ 12.7 µM)	31.2 µg/mL (≈ 102 µM)	1.9 µg/mL (≈ 6.2 µM)		
CC1=C(/C=C/C(=O)/C=C/c2ccccc2[N+](=O)[O-])C(C)(C)CCC1	25 µg/mL (≈ 76.8 µM)	3.12 µg/mL (≈ 9.59 µM)	12.5 µg/mL (≈ 38.4 µM)	3.12 µg/mL (≈ 9.59 µM)	32.4 µg/mL (≈ 99.6 µM)	42.5 µg/mL (≈ 131 µM)	> 100 µg/mL	58.4 µg/mL (≈ 179 µM)	> 100 µg/mL	6.25 µg/mL (≈ 19.2 µM)	inactive
CC1=C(/C=C/C(=O)/C=C/c2ccc(C#N)cc2)C(C)(C)CCC1	> 100 µg/mL		37 µg/mL (≈ 121 µM)	> 100 µg/mL	52.4 µg/mL (≈ 172 µM)	> 100 µg/mL	80 µg/mL (≈ 262 µM)	> 100 µg/mL	90.5 µg/mL (≈ 296 µM)	42 µg/mL (≈ 138 µM)	
COc1ccccc1/C=C/C=C/C(=O)/C=C/C1=C(C)CCCC1(C)C	> 100 µg/mL	32.5 µg/mL (≈ 96.6 µM)	> 100 µg/mL	25 µg/mL (≈ 74.3 µM)	80 µg/mL (≈ 238 µM)	34 µg/mL (≈ 101 µM)	> 100 µg/mL	19.5 µg/mL (≈ 58 µM)	71.5 µg/mL (≈ 212 µM)	> 100 µg/mL	
CC1=C(/C=C/C(=O)/C=C/c2ccc(Cl)c(Cl)c2)C(C)(C)CCC1	> 100 µg/mL		22 µg/mL (≈ 63 µM)	25 µg/mL (≈ 71.6 µM)						32.5 µg/mL (≈ 93 µM)	
CC1=C(/C=C/C(=O)/C=C/c2ccc(F)cc2)C(C)(C)CCC1			> 100 µg/mL	25 µg/mL (≈ 83.8 µM)	15.6 µg/mL (≈ 52.3 µM)	15.6 µg/mL (≈ 52.3 µM)	12.5 µg/mL (≈ 41.9 µM)	> 100 µg/mL	> 100 µg/mL	25.5 µg/mL (≈ 85.5 µM)	
CC1(C)S[C@@H]2[C@H](NC(=O)[C@H](N)c3ccc(O)cc3)C(=O)N2[C@H]1C(=O)O [AMOXICILLIN]	0.9 µg/mL (≈ 2.46 µM)	1 µg/mL (≈ 2.74 µM)	0.12 µg/mL (≈ 0.328 µM)	0.5 µg/mL (≈ 1.37 µM)						0.5 µg/mL (≈ 1.37 µM)	
O=C(O)c1cn(C2CC2)c2cc(N3CCNCC3)c(F)cc2c1=O [CIPROFLOXACIN]		1.8 µg/mL (≈ 5.43 µM)	0.9 µg/mL (≈ 2.72 µM)	0.75 µg/mL (≈ 2.26 µM)						1.2 µg/mL (≈ 3.62 µM)	
COc1cc(/C=C/C(=O)/C=C/C2=C(C)CCCC2(C)C)cc(OC)c1OC	45 µg/mL (≈ 121 µM)	22.5 µg/mL (≈ 60.7 µM)		> 100 µg/mL						19.5 µg/mL (≈ 52.6 µM)	inactive
CC1=C(/C=C/C(=O)/C=C/c2cccc3ccccc23)C(C)(C)CCC1			55.5 µg/mL (≈ 168 µM)	25 µg/mL (≈ 75.6 µM)	55 µg/mL (≈ 166 µM)	> 100 µg/mL	71.5 µg/mL (≈ 216 µM)	> 100 µg/mL	98 µg/mL (≈ 297 µM)	25 µg/mL (≈ 75.6 µM)	
CC1=C(/C=C/C(=O)/C=C/c2ccc(Cl)cc2)C(C)(C)CCC1	> 100 µg/mL	12.5 µg/mL (≈ 39.7 µM)	3.12 µg/mL (≈ 9.91 µM)	6.25 µg/mL (≈ 19.9 µM)	> 100 µg/mL	12.5 µg/mL (≈ 39.7 µM)	> 100 µg/mL	> 100 µg/mL	> 100 µg/mL	25 µg/mL (≈ 79.4 µM)	inactive
CC1=C(/C=C/C(=O)/C=C/C=C/c2ccccc2)C(C)(C)CCC1	50 µg/mL (≈ 163 µM)	> 100 µg/mL	6.25 µg/mL (≈ 20.4 µM)	3.12 µg/mL (≈ 10.2 µM)	25 µg/mL (≈ 81.6 µM)	80 µg/mL (≈ 261 µM)	> 100 µg/mL	55.5 µg/mL (≈ 181 µM)	> 100 µg/mL	6.25 µg/mL (≈ 20.4 µM)	inactive
CC1=C(/C=C/C(=O)/C=C/c2ccc([N+](=O)[O-])cc2)C(C)(C)CCC1	> 100 µg/mL	12.5 µg/mL (≈ 38.4 µM)	6.25 µg/mL (≈ 19.2 µM)	3.12 µg/mL (≈ 9.59 µM)	9.6 µg/mL (≈ 29.5 µM)	19.5 µg/mL (≈ 59.9 µM)	11.2 µg/mL (≈ 34.4 µM)	90.4 µg/mL (≈ 278 µM)	82 µg/mL (≈ 252 µM)	25 µg/mL (≈ 76.8 µM)	
COc1ccccc1/C=C/C(=O)/C=C/C1=C(C)CCCC1(C)C	> 100 µg/mL	> 100 µg/mL	31.5 µg/mL (≈ 101 µM)	25 µg/mL (≈ 80.5 µM)	92.5 µg/mL (≈ 298 µM)	61.4 µg/mL (≈ 198 µM)	> 100 µg/mL	> 100 µg/mL	88.5 µg/mL (≈ 285 µM)	22.2 µg/mL (≈ 71.5 µM)	
CC1=C(/C=C/C(=O)/C=C/c2ccccc2Cl)C(C)(C)CCC1	> 100 µg/mL	12.5 µg/mL (≈ 39.7 µM)	1.56 µg/mL (≈ 4.95 µM)	0.78 µg/mL (≈ 2.48 µM)	33.5 µg/mL (≈ 106 µM)	12.5 µg/mL (≈ 39.7 µM)	11.5 µg/mL (≈ 36.5 µM)	> 100 µg/mL	94 µg/mL (≈ 299 µM)	1.56 µg/mL (≈ 4.95 µM)	
CC1=C(/C=C/C(=O)/C=C/c2ccoc2)C(C)(C)CCC1	74 µg/mL (≈ 274 µM)	> 100 µg/mL	> 100 µg/mL	22.5 µg/mL (≈ 83.2 µM)	61.4 µg/mL (≈ 227 µM)	> 100 µg/mL	74 µg/mL (≈ 274 µM)	72.5 µg/mL (≈ 268 µM)	> 100 µg/mL		
CC1=C(/C=C/C(=O)/C=C/c2ccc(C)cc2)C(C)(C)CCC1	> 100 µg/mL	65 µg/mL (≈ 221 µM)		25 µg/mL (≈ 84.9 µM)	> 100 µg/mL	40.5 µg/mL (≈ 138 µM)	46 µg/mL (≈ 156 µM)	> 100 µg/mL	> 100 µg/mL	> 100 µg/mL	
CC1=C(/C=C/C(=O)/C=C/c2ccccc2F)C(C)(C)CCC1	> 100 µg/mL		> 100 µg/mL		9.9 µg/mL (≈ 33.2 µM)	11.4 µg/mL (≈ 38.2 µM)	44.5 µg/mL (≈ 149 µM)	> 100 µg/mL	> 100 µg/mL	> 100 µg/mL	
COc1ccc(/C=C/C(=O)/C=C/C2=C(C)CCCC2(C)C)cc1	> 100 µg/mL		> 100 µg/mL							25 µg/mL (≈ 80.5 µM)	
CC1=C(/C=C/C(=O)/C=C/c2ccccc2C)C(C)(C)CCC1	55.5 µg/mL (≈ 188 µM)		30.5 µg/mL (≈ 104 µM)	25 µg/mL (≈ 84.9 µM)	> 100 µg/mL	96 µg/mL (≈ 326 µM)	72 µg/mL (≈ 245 µM)	> 100 µg/mL	> 100 µg/mL	> 100 µg/mL	inactive

From ChEMBL document CHEMBL2150893, “Synthesis of β-ionone derived chalcones as potent antimicrobial agents” (2012)
